ChEMBL document CHEMBL2046401, “Detailed structure-activity relationship of indolecarboxamides as H4 receptor ligands” (Eur J Med Chem, 2012)
≈ marks a conversion by molar mass, not a printed value.

Assays:
Histamine H4 receptor = Histamine H4 receptor (Homo sapiens, UniProt Q9H3N8); assay: Displacement of [3H]histamine from human histamine H4 receptor expressed in HEK cells; assay type: cell-based, HEK293
[1] = Solubility of the compound at pH 6.8; assay type: physicochemical; conditions: buffer
Method in brief: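 Solubility determined by the DMSO solution precipitation method.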

[2] = Half life in mouse liver microsomes; assay type: ADME, Microsome
[3] = Half life in human liver microsomes; assay type: ADME, Microsome

| Structure (SMILES) | Ki (Histamine H4 receptor) | further results |
| --- | --- | --- |
| COc1ccc2[nH]c(C(=O)N3CCN(C)CC3)cc2c1 | 1 µM | – |
| COc1ccc2cc(C(=O)N3CCN(C)CC3)[nH]c2c1 | 15.8 µM | – |
| CN1CCN(C(=O)c2cc3cccnc3[nH]2)CC1 | 2 µM | – |
| CN1CCN(C(=O)c2cc3ccccc3s2)CC1 | 2.51 µM | – |
| CN1CCN(C(=O)c2cc3cc(Cl)ccc3o2)CC1 | 0.251 µM | – |
| CN1CCN(C(=O)c2cc3ncccc3[nH]2)CC1 | 3.98 µM | – |
| CN1CCN(C(=O)c2cc3cnccc3[nH]2)CC1 | 6.31 µM | – |
| CN1CCN(C(=O)c2cc3ccncc3[nH]2)CC1 | 2 µM | – |
| COc1cccc2[nH]c(C(=O)N3CCN(C)CC3)cc12 | 1 µM | – |
| CN1CCN(C(=O)c2cc3c(O)cccc3[nH]2)CC1 | 0.158 µM | – |
| CN1CCN(C(=O)c2cc3c([N+](=O)[O-])cccc3[nH]2)CC1 | 0.794 µM | – |
| CN1CCN(C(=O)c2cc3c(N)cccc3[nH]2)CC1 | 0.316 µM | – |
| CC(=O)c1cccc2[nH]c(C(=O)N3CCN(C)CC3)cc12 | 5.01 µM | – |
| CC(=O)c1ccc2[nH]c(C(=O)N3CCN(C)CC3)cc2c1 | 12.6 µM | – |
| CN1CCN(C(=O)c2cc3ccc(Cl)cc3[nH]2)CC1 | 0.158 µM | – |
| CN1CCN(C(=O)c2cc3ccc([N+](=O)[O-])cc3[nH]2)CC1 | 2 µM | – |
| COc1cccc2cc(C(=O)N3CCN(C)CC3)[nH]c12 | 2.51 µM | – |
| CN1CCN(C(=O)c2cc3cccc([N+](=O)[O-])c3[nH]2)CC1 | 0.794 µM | – |

| Structure (SMILES) | Ki (Histamine H4 receptor) | further results |
| --- | --- | --- |
| CN1CCN(C(=O)c2cc3cccc(C(F)(F)F)c3[nH]2)CC1 | 1 µM | – |
| CN[C@@H]1CCN(C(=O)c2cc3cccc(C)c3[nH]2)C1 | 0.631 µM | – |
| CNC1CN(C(=O)c2cc3cccc(C)c3[nH]2)C1 | 0.398 µM | – |
| CN[C@@H]1CCN(C(=O)c2cc3cc(Cl)cc(C)c3[nH]2)C1 | 0.251 µM | solubility [1]: 59 µg/mL (≈ 202 µM); half-life [2]: 27 min; half-life [3]: > 90 min |
| CNC1CN(C(=O)c2cc3cc(Cl)cc(C)c3[nH]2)C1 | 0.2 µM | solubility [1]: 51 µg/mL (≈ 184 µM); half-life [2]: 26 min; half-life [3]: > 90 min |
| CN1CCCN(C(=O)c2cc3ccccc3[nH]2)CC1 | 0.398 µM | – |
| CN1CCCN(C(=O)c2cc3cccc(C(F)(F)F)c3[nH]2)CC1 | 5.01 µM | – |
| CN1CCCN(C(=O)c2cc3c(F)cccc3[nH]2)CC1 | 0.251 µM | – |
| COc1cccc2cc(C(=O)N3CCCN(C)CC3)[nH]c12 | 15.8 µM | – |
| CN1CCCN(C(=O)c2cc3cccc(F)c3[nH]2)CC1 | 0.398 µM | – |
| Cc1cccc2cc(C(=O)N3CCCN(C)CC3)[nH]c12 | 1.58 µM | – |
| O=C(c1cc2cccc(F)c2[nH]1)N1CCNCC1 | 0.1 µM | – |
| CN[C@@H]1CCN(C(=O)c2cc3cccc(F)c3[nH]2)C1 | 0.501 µM | – |
| CNC1CN(C(=O)c2cc3cccc(F)c3[nH]2)C1 | 0.398 µM | – |
| CNC1CN(C(=O)c2cc3cc(Cl)cc(F)c3[nH]2)C1 | 0.1 µM | – |
| CN[C@@H]1CCN(C(=O)c2cc3cc(Cl)cc(F)c3[nH]2)C1 | 0.251 µM | – |
| CN1CCN(C(=O)c2cc3cc(Cl)cc([N+](=O)[O-])c3[nH]2)CC1 | 0.398 µM | – |
| CN1CCN(C(=O)c2cc3c(F)ccc(F)c3[nH]2)CC1 | 0.0794 µM | – |

The remaining compounds from weak to strong by Ki (Histamine H4 receptor), led by results:

| Ki (Histamine H4 receptor) | Structure (SMILES) | further results |
| --- | --- | --- |
| 0.0794 µM | CN1CCN(C(=O)c2cc3cc([N+](=O)[O-])ccc3[nH]2)CC1 | – |
| 0.0794 µM | CN1CCN(C(=O)c2cc3ccc(N)cc3[nH]2)CC1 | – |
| 0.0794 µM | Cc1cccc2cc(C(=O)N3CC(N4CCCC4)C3)[nH]c12 | – |
| 0.0631 µM | O=C(c1cc2cc(Cl)ccc2[nH]1)N1CCCNCC1 | – |
| 0.0631 µM | CN1CCCN(C(=O)c2cc3cc(Cl)cc(F)c3[nH]2)CC1 | – |
| 0.0501 µM | Cc1ccc2[nH]c(C(=O)N3CCN(C)CC3)cc2c1 | – |
| 0.0398 µM | Cc1cccc2cc(C(=O)N3CCNCC3)[nH]c12 | – |
| 0.0398 µM | CN1CCCN(C(=O)c2cc3cc(Cl)ccc3[nH]2)CC1 | – |
| 0.0398 µM | O=C(c1cc2cccc(F)c2[nH]1)N1CC(N2CCCC2)C1 | – |
| 0.0398 µM | Cc1ccc(F)c2cc(C(=O)N3CCN(C)CC3)[nH]c12 | – |
| 0.0316 µM | CN1CCN(C(=O)c2cc3c(F)cccc3[nH]2)CC1 | – |
| 0.0316 µM | CN1CCN(C(=O)c2cc3c(Cl)cccc3[nH]2)CC1 | – |
| 0.0316 µM | Cc1cc(Cl)cc2cc(C(=O)N3CC(N4CCCC4)C3)[nH]c12 | solubility [1]: 10 µg/mL (≈ 31.5 µM); half-life [2]: 11 min; half-life [3]: > 90 min |
| 0.0316 µM | CN1CCCN(C(=O)c2cc3c(F)c(Cl)ccc3[nH]2)CC1 | – |
| 0.0251 µM | CN1CCN(C(=O)c2cc3cc(O)ccc3[nH]2)CC1 | – |
| 0.0251 µM | CN1CCN(C(=O)c2cc3ccc(O)cc3[nH]2)CC1 | – |

| Ki (Histamine H4 receptor) | Structure (SMILES) | further results |
| --- | --- | --- |
| 0.02 µM | CN1CCN(C(=O)c2cc3cccc(F)c3[nH]2)CC1 | – |
| 0.02 µM | O=C(c1cc2cc(Cl)cc(F)c2[nH]1)N1CCNCC1 | – |
| 0.02 µM | CN1CCN(C(=O)c2cc3cccc(Cl)c3[nH]2)CC1 | – |
| 0.0158 µM | CN1CCN(C(=O)c2cc3cccc(N)c3[nH]2)CC1 | – |
| 0.0158 µM | O=C(c1cc2cc(Cl)cc(F)c2[nH]1)N1CC(N2CCCC2)C1 | – |
| 0.0158 µM | CN1CCN(C(=O)c2cc3cc(F)ccc3[nH]2)CC1 | – |
| 0.0126 µM | Cc1cccc2cc(C(=O)N3CCN(C)CC3)[nH]c12 | – |
| 0.0126 µM | Cc1cc(Cl)cc2cc(C(=O)N3CCNCC3)[nH]c12 | solubility [1]: 65 µg/mL (≈ 234 µM); half-life [2]: 16 min; half-life [3]: > 90 min |
| 0.0126 µM | O=C(c1cc2cc(Cl)ccc2[nH]1)N1CCNCC1 | – |
| 0.01 µM | O=C(c1cc2cc(Cl)ccc2[nH]1)N1CC(N2CCCC2)C1 | – |
| 0.00631 µM | CN1CCN(C(=O)c2cc3c(Cl)c(Cl)ccc3[nH]2)CC1 | – |
| 0.00631 µM | CN1CCN(C(=O)c2cc3c(F)c(Cl)ccc3[nH]2)CC1 | – |
| 0.00631 µM | CN1CCN(C(=O)c2cc3cc(Cl)cc(F)c3[nH]2)CC1 | – |
| 0.00631 µM | Cc1cc(Cl)cc2cc(C(=O)N3CCN(C)CC3)[nH]c12 | solubility [1]: 57 µg/mL (≈ 195 µM); half-life [2]: 2 min; half-life [3]: > 45 min |
| 0.00501 µM | CN1CCN(C(=O)c2cc3cc(Cl)cc(N)c3[nH]2)CC1 | solubility [1]: 67 µg/mL (≈ 229 µM); half-life [2]: 14 min; half-life [3]: 66 min |
